{"source": "ChEMBL document CHEMBL5576109", "about": "“Hydantoin derivative dimers as broad-spectrum antimicrobial agents against ESKAPE pathogens with enhanced killing rate and stability” (RSC Med Chem, 2024)", "key": {"Bacillus subtilis": {"test_system": "Bacillus subtilis", "test": "Antibacterial activity against Bacillus subtilis ATCC 6633 assessed as reduction bacterial growth after 16 hrs by TECAN SPARK microplate reader analysis", "type": "functional", "procedure,_shortened": "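Single colony grown overnight in 4 mL TSB at 37 °C, diluted 100-fold and grown to mid-log phase. Compounds 2-fold serially diluted in TSB and mixed 1:1 with bacteria in TSB (1 × 10^6 CFU/mL). Incubated 16 h at 37 °C, then A600 read. MIC taken as the lowest concentration giving complete growth inhibition.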"}, "Staphylococcus aureus [1]": {"test_system": "Staphylococcus aureus", "test": "Antibacterial activity against methicillin-resistant Staphylococcus aureus ATCC 43300 assessed as reduction bacterial growth after 16 hrs by TECAN SPARK microplate reader analysis", "type": "functional", "procedure,_shortened": "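Broth microdilution in TSB: single colony grown overnight at 37 °C, diluted 100-fold and grown to mid-log phase. 2-fold serial compound dilutions mixed 1:1 with bacteria at 1 × 10^6 CFU/mL, incubated 16 h at 37 °C, absorbance read at 600 nm. MIC taken as lowest concentration giving complete growth inhibition.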"}, "Staphylococcus aureus [2]": {"test_system": "Staphylococcus aureus", "test": "Antibacterial activity against Staphylococcus aureus ATCC 29213 assessed as inhibition of bacterial growth by measuring fold increase in MIC compound preincubated at 40 degree C for 1 hr followed by bacterial culture addition and measured after 16 to 18 hrs by TECAN SPARK microplate reader analysis", "type": "functional", "conditions": "time 16-18 hrs"}, "Staphylococcus aureus [3]": {"test_system": "Staphylococcus aureus", "test": "Antibacterial activity against Staphylococcus aureus ATCC 29213 assessed as inhibition of bacterial growth by measuring fold increase in MIC compound preincubated at 80 degree C for 1 hr followed by bacterial culture addition and measured after 16 to 18 hrs by TECAN SPARK microplate reader analysis", "type": "functional", "conditions": "time 16-18 hrs"}, "Staphylococcus aureus [4]": {"test_system": "Staphylococcus aureus", "test": "Antibacterial activity against Staphylococcus aureus ATCC 29213 assessed as inhibition of bacterial growth by measuring fold increase in MIC measured after 16 to 18 hrs in presence of KCl by TECAN SPARK microplate reader analysis", "type": "functional", "conditions": "time 16-18 hrs", "procedure,_shortened": "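Salt/serum stability. Exponential-phase bacteria incubated 16–18 h with compound in medium supplemented with 10 mM NaCl, 10 mM KCl, 10 mM MgCl2, 10% DMEM or 10% FBS. Stability judged from the change in MIC.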"}, "Escherichia coli [5]": {"test_system": "Escherichia coli", "test": "Induction of cytoplasmic membrane depolarization in Escherichia coli ATCC 25922 assessed as increase in fluorescence intensity by DiSC3(5) staining based analysis", "type": "functional, organism-based", "procedure,_shortened": "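Mid-log cells washed in 5 mM HEPES/5 mM glucose and resuspended at 10^6 CFU/mL in glucose/HEPES/100 mM KCl (1:1:1). DiSC3(5) added and fluorescence (Ex 622 / Em 670 nm) followed for 30 min at 37 °C until minimal. Compound then added and the fluorescence rise recorded.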"}, "Staphylococcus aureus [6]": {"test_system": "Staphylococcus aureus", "test": "Induction of morphological changes in Staphylococcus aureus ATCC 29213 assessed as cell shrinkage at 8 time of MIC for 6 hrs by scanning electron microscopy", "type": "functional, organism-based", "procedure,_shortened": "(§1)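 Mid-log cells exposed to compound for 6 h at 37 °C alongside untreated controls. Cells pelleted (3000 rpm, 15 min), washed four times in PBS, and fixed with 2.5% glutaraldehyde. Dehydrated through graded ethanol, critical-point dried and gold-coated, then imaged by SEM.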"}, "Escherichia coli [7]": {"test_system": "Escherichia coli", "test": "Induction of morphological changes in Escherichia coli ATCC 25922 assessed as cell collapse at 8 time of MIC for 6 hrs by scanning electron microscopy", "type": "functional, organism-based", "procedure,_shortened": "as §1"}, "Escherichia coli [8]": {"test_system": "Escherichia coli", "test": "Induction of morphological changes in Escherichia coli ATCC 25922 assessed as cellular inclusion leakage at 8 time of MIC for 6 hrs by scanning electron microscopy", "type": "functional, organism-based", "procedure,_shortened": "as §1"}}, "note": "Calls of active or inactive are those of the source. The calls are words filed in the database; no cut-off is given here."}
{"compound": "CCCCCCN1C(=O)[C@H](CCCCNC(=N)N)N(Cc2ccc(-c3ccc(CN4C(=O)N(CCCCCC)C(=O)[C@@H]4CCCCNC(=N)N)cc3)cc2)C1=O", "values": [{"measurement": "MIC", "setting": "Bacillus subtilis", "result": 1.95, "unit": "µg/mL"}, {"measurement": "MIC", "setting": "Staphylococcus aureus [1]", "result": 7.81, "unit": "µg/mL"}, {"measurement": "fold change (FC)", "setting": "Staphylococcus aureus [2]", "result": 1}, {"measurement": "fold change (FC)", "setting": "Staphylococcus aureus [3]", "result": 1}, {"measurement": "fold change (FC)", "setting": "Staphylococcus aureus [4]", "result": 1}, {"measurement": "Activity", "setting": "Escherichia coli [5]", "result": "Dose-Dependent Effect"}, {"measurement": "Activity", "setting": "Staphylococcus aureus [6]", "result": "Active"}, {"measurement": "Activity", "setting": "Escherichia coli [7]", "result": "Active"}, {"measurement": "Activity", "setting": "Escherichia coli [8]", "result": "Active"}]}
